Measured values published in ChEMBL document CHEMBL1151442, “Genetic and phenotypic identification of fusidic acid-resistant mutants with the small-colony-variant phenotype in Staphylococcus aureus” (2007).
In brackets after ≈: the same amount, converted by molar mass.

How the values were obtained:
Assay type in all cases: functional
[1] = tested on: Staphylococcus aureus; experiment: Antibacterial activity against kanamycin-resistant Staphylococcus aureus AH369 (SCV-41) harboring Gln115Leu mutation in fusA gene after 18 to 24 hrs by Etest strip assay
How it was run: (§1)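 SCVs of a Rifr 8325-4 derivative were selected on LA with KAN at 8, 16 or 24 μg/ml for 48 h at 37°C. They were purified at the same KAN level and screened on LA plus FA 1 μg/ml.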

[2] = tested on: Staphylococcus aureus; experiment: Antibacterial activity against kanamycin-resistant and fusidic acid-susceptible Staphylococcus aureus AH417 harboring -1 frameshift mutation at nucleotide 422 in rplF gene after 18 to 24 hrs by Etest strip assay
How it was run: (§2)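 Etest MIC: a single colony was suspended in 0.9% NaCl to 0.5 McFarland and swabbed over Mueller-Hinton agar. The strip was applied and plates were incubated at 37°C for 18 to 24 h until an SCV lawn grew.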

[3] = tested on: Staphylococcus aureus; experiment: Antibacterial activity against kanamycin-resistant and fusidic acid-susceptible Staphylococcus aureus AH294 harboring Gly628Val mutation in fusA gene after 18 to 24 hrs by Etest strip assay; how it was run: as §2
[4] = tested on: Staphylococcus aureus; experiment: Antibacterial activity against kanamycin-resistant Staphylococcus aureus AH386 (SCV-58) harboring -1 frameshift mutation at nucleotide 90 in rplF gene after 18 to 24 hrs by Etest strip assay; how it was run: as §1
[5] = tested on: Staphylococcus aureus; experiment: Antibacterial activity against kanamycin-resistant Staphylococcus aureus AH340 (SCV-12) harboring Gly617Asp mutation in fusA gene after 18 to 24 hrs by Etest strip assay; how it was run: as §1
[6] = tested on: Staphylococcus aureus; experiment: Antibacterial activity against fusidic acid-resistant Staphylococcus aureus AH187 harboring His457Tyr mutation in fusA gene after 18 to 24 hrs by Etest strip assay
How it was run: (§3)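 Mutants of lab strain 8325-4 were selected on LA with FA 2 μg/ml for 48 h at 37°C and purified on selective medium. For the MIC, one colony was suspended in 0.9% NaCl to 0.5 McFarland and swabbed onto Mueller-Hinton agar. An Etest strip was applied and plates were incubated at 37°C for 18–24 h until the lawn was evident.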

[7] = tested on: Staphylococcus aureus; experiment: Antibacterial activity against kanamycin-resistant Staphylococcus aureus AH351 (SCV-23) harboring -4 frameshift mutation at nucleotide 45-48 in rplF gene after 18 to 24 hrs by Etest strip assay; how it was run: as §1
[8] = tested on: Staphylococcus aureus; experiment: Antibacterial activity against kanamycin-resistant and fusidic acid-susceptible Staphylococcus aureus AH416 harboring deletion of nucleotide 395-398 in rplF gene after 18 to 24 hrs by Etest strip assay; how it was run: as §2
[9] = tested on: Staphylococcus aureus; experiment: Antibacterial activity against kanamycin-resistant and fusidic acid-susceptible Staphylococcus aureus AH422 harboring +2 frameshift mutation at nucleotide 222 in rplF gene after 18 to 24 hrs by Etest strip assay; how it was run: as §2
[10] = tested on: Staphylococcus aureus; experiment: Antibacterial activity against fusidic acid-resistant Staphylococcus aureus AH196 harboring Pro406Leu mutation in fusA gene after 18 to 24 hrs by Etest strip assay; how it was run: as §3
[11] = tested on: Staphylococcus aureus; experiment: Antibacterial activity against kanamycin-resistant Staphylococcus aureus AH337 (SCV-9) harboring -1 frameshift mutation at nucleotide 220 in rplF gene after 18 to 24 hrs by Etest strip assay; how it was run: as §1
[12] = tested on: Staphylococcus aureus; experiment: Antibacterial activity against kanamycin-resistant Staphylococcus aureus AH336 (SCV-8) harboring His438Asn mutation in fusA gene after 18 to 24 hrs by Etest strip assay; how it was run: as §1
[13] = tested on: Staphylococcus aureus; experiment: Antibacterial activity against kanamycin-resistant Staphylococcus aureus AH349 (SCV-21) harboring -1 frameshift mutation at nucleotide 404 in rplF gene after 18 to 24 hrs by Etest strip assay; how it was run: as §1
[14] = tested on: Staphylococcus aureus; experiment: Antibacterial activity against fusidic acid-resistant Staphylococcus aureus AH199 harboring TAA stop codon at nucleotide 241 in rplF gene after 18 to 24 hrs by Etest strip assay; how it was run: as §3
[15] = tested on: Staphylococcus aureus; experiment: Antibacterial activity against kanamycin-resistant and fusidic acid-susceptible Staphylococcus aureus AH296 harboring Gly664Ala mutation in fusA gene after 18 to 24 hrs by Etest strip assay; how it was run: as §2
[16] = tested on: Staphylococcus aureus; experiment: Antibacterial activity against kanamycin-resistant Staphylococcus aureus AH331 (SCV-3) harboring Arg659His mutation in fusA gene after 18 to 24 hrs by Etest strip assay; how it was run: as §1
[17] = tested on: Staphylococcus aureus; experiment: Antibacterial activity against kanamycin-resistant Staphylococcus aureus AH338 (SCV-10) harboring Arg464Cys mutation in fusA gene after 18 to 24 hrs by Etest strip assay; how it was run: as §1
[18] = tested on: Staphylococcus aureus; experiment: Antibacterial activity against fusidic acid-resistant Staphylococcus aureus AH207 harboring Thr385Asn mutation in fusA gene after 18 to 24 hrs by Etest strip assay; how it was run: as §3
[19] = tested on: Staphylococcus aureus; experiment: Antibacterial activity against kanamycin-resistant Staphylococcus aureus AH360 (SCV-32) harboring ATA start codon at nucleotide 3 in rplF gene after 18 to 24 hrs by Etest strip assay; how it was run: as §1
[20] = tested on: Staphylococcus aureus; experiment: Antibacterial activity against kanamycin-resistant Staphylococcus aureus AH358 (SCV-30) harboring -1 frameshift mutation at nucleotide 423 in rplF gene after 18 to 24 hrs by Etest strip assay; how it was run: as §1
[21] = tested on: Staphylococcus aureus; experiment: Antibacterial activity against kanamycin-resistant Staphylococcus aureus AH367 (SCV-39) harboring Gly664Ser mutation in fusA gene after 18 to 24 hrs by Etest strip assay; how it was run: as §1
[22] = tested on: Staphylococcus aureus; experiment: Antibacterial activity against kanamycin-resistant and fusidic acid-susceptible Staphylococcus aureus AH298 harboring Gly664Val mutation in fusA gene after 18 to 24 hrs by Etest strip assay; how it was run: as §2
[23] = tested on: Staphylococcus aureus; experiment: Antibacterial activity against kanamycin-resistant and fusidic acid-susceptible wild type Staphylococcus aureus 8325-4 […] after 18 to 24 hrs by Etest strip assay; how it was run: as §2
[24] = tested on: Staphylococcus aureus; experiment: Antibacterial activity against kanamycin-resistant Staphylococcus aureus AH330 (SCV-2) harboring -1 frameshift mutation at nucleotide 423 in rplF gene after 18 to 24 hrs by Etest strip assay; how it was run: as §1
[25] = tested on: Staphylococcus aureus; experiment: Antibacterial activity against kanamycin-resistant Staphylococcus aureus AH333 (SCV-5) harboring TAA stop codon at nucleotide 249 in rplF but gene after 18 to 24 hrs by Etest strip assay; how it was run: as §1
[26] = tested on: Staphylococcus aureus; experiment: Antibacterial activity against kanamycin-resistant Staphylococcus aureus AH339 (SCV-11) harboring -1 frameshift mutation at nucleotide 144 in rplF gene after 18 to 24 hrs by Etest strip assay; how it was run: as §1
[27] = tested on: Staphylococcus aureus; experiment: Antibacterial activity against kanamycin-resistant Staphylococcus aureus AH374 (SCV-46) harboring -5 frameshift mutation at nucleotide 236-240 in rplF gene after 18 to 24 hrs by Etest strip assay; how it was run: as §1
[28] = tested on: Staphylococcus aureus; experiment: Antibacterial activity against kanamycin-resistant and fusidic acid-susceptible Staphylococcus aureus AH292 harboring Gly664Val mutation in fusA gene after 18 to 24 hrs by Etest strip assay; how it was run: as §2
[29] = tested on: Staphylococcus aureus; experiment: Antibacterial activity against kanamycin-resistant and fusidic acid-susceptible Staphylococcus aureus AH290 harboring duplication mutation at nucleotide 202-293 in rplF gene after 18 to 24 hrs by Etest strip assay; how it was run: as §2
[30] = tested on: Staphylococcus aureus; experiment: Antibacterial activity against fusidic acid-resistant Staphylococcus aureus AH188 harboring Gly664Ser mutation in fusA gene after 18 to 24 hrs by Etest strip assay; how it was run: as §3
[31] = tested on: Staphylococcus aureus; experiment: Antibacterial activity against fusidic acid-resistant Staphylococcus aureus AH201 harboring Gly452Cys mutation in fusA after 18 to 24 hrs by Etest strip assay; how it was run: as §3
[32] = tested on: Staphylococcus aureus; experiment: Antibacterial activity against kanamycin-resistant Staphylococcus aureus AH366 (SCV-38) harboring Pro114His mutation in fusA gene after 18 to 24 hrs by Etest strip assay; how it was run: as §1

Structure (SMILES) | MIC [1] [µg/mL] | MIC [2] [µg/mL] | MIC [3] [µg/mL] | MIC [4] [µg/mL] | MIC [5] [µg/mL] | MIC [6] [µg/mL] | MIC [7] [µg/mL] | MIC [8] [µg/mL] | MIC [9] [µg/mL] | MIC [10] [µg/mL] | MIC [11] [µg/mL] | MIC [12] [µg/mL] | MIC [13] [µg/mL] | MIC [14] [µg/mL] | MIC [15] [µg/mL] | MIC [16] [µg/mL] | MIC [17] [µg/mL] | MIC [18] [µg/mL] | MIC [19] [µg/mL] | MIC [20] [µg/mL] | other results
CN[C@@H]1[C@H](O[C@H]2[C@H](O[C@H]3[C@H](O)[C@@H](O)[C@H](N=C(N)N)[C@@H](O)[C@@H]3N=C(N)N)O[C@@H](C)[C@]2(O)C=O)O[C@@H](CO)[C@H](O)[C@H]1O [STREPTOMYCIN] | 12 (≈ 20.6 µM) | 256 | 8 (≈ 13.8 µM) | 96 | 24 (≈ 41.3 µM) | 6 (≈ 10.3 µM) | 256 | 256 (≈ 440 µM) | 32 | 8 (≈ 13.8 µM) | 256 | 12 (≈ 20.6 µM) | 64 | 16 (≈ 27.5 µM) | 8 (≈ 13.8 µM) | 24 (≈ 41.3 µM) | 24 (≈ 41.3 µM) | 12 (≈ 20.6 µM) | 192 (≈ 330 µM) | 64 | MIC [21]: 16 µg/mL (≈ 27.5 µM); MIC [22]: 6 µg/mL (≈ 10.3 µM); MIC [23]: 6 µg/mL (≈ 10.3 µM); MIC [24]: 96 µg/mL; MIC [25]: 24 µg/mL (≈ 41.3 µM); MIC [26]: 128 µg/mL; MIC [27]: 96 µg/mL; MIC [28]: 16 µg/mL (≈ 27.5 µM); MIC [29]: 64 µg/mL (≈ 110 µM); MIC [30]: 16 µg/mL (≈ 27.5 µM); MIC [31]: 8 µg/mL (≈ 13.8 µM); MIC [32]: 24 µg/mL (≈ 41.3 µM)
CC(=O)O[C@H]1C[C@@]2(C)[C@@H](C[C@@H](O)[C@H]3[C@@]4(C)CC[C@@H](O)[C@@H](C)[C@@H]4CC[C@@]32C)/C1=C(\CCC=C(C)C)C(=O)O [FUSIDIC ACID] | 48 (≈ 92.9 µM) | 24 | 2 (≈ 3.87 µM) | 24 | 4 (≈ 7.74 µM) | 96 (≈ 186 µM) | 16 | 48 (≈ 92.9 µM) | 12 | 6 (≈ 11.6 µM) | 12 | 8 (≈ 15.5 µM) | 4 | 4 (≈ 7.74 µM) | 3 (≈ 5.81 µM) | 8 (≈ 15.5 µM) | 2 (≈ 3.87 µM) | 4 (≈ 7.74 µM) | 24 (≈ 46.4 µM) | 12 | MIC [21]: 12 µg/mL (≈ 23.2 µM); MIC [22]: 6 µg/mL (≈ 11.6 µM); MIC [23]: 0.047 µg/mL (≈ 0.091 µM); MIC [24]: 12 µg/mL; MIC [25]: 12 µg/mL (≈ 23.2 µM); MIC [26]: 6 µg/mL; MIC [27]: 8 µg/mL; MIC [28]: 6 µg/mL (≈ 11.6 µM); MIC [29]: 8 µg/mL (≈ 15.5 µM); MIC [30]: 4 µg/mL (≈ 7.74 µM); MIC [31]: 12 µg/mL (≈ 23.2 µM); MIC [32]: 12 µg/mL (≈ 23.2 µM)
NC[C@H]1O[C@H](O[C@H]2[C@H](O)[C@@H](O[C@H]3O[C@H](CO)[C@@H](O)[C@H](N)[C@H]3O)[C@H](N)C[C@@H]2N)[C@H](O)[C@@H](O)[C@@H]1O [KANAMYCIN] | 6 (≈ 12.4 µM) | 256 | 16 (≈ 33 µM) | 256 | 12 (≈ 24.8 µM) | 3 (≈ 6.19 µM) | 64 | 256 (≈ 528 µM) | 128 | 3 (≈ 6.19 µM) | 96 | 16 (≈ 33 µM) | 16 | 8 (≈ 16.5 µM) | 16 (≈ 33 µM) | 16 (≈ 33 µM) | 48 (≈ 99.1 µM) | 3 (≈ 6.19 µM) | 96 (≈ 198 µM) | 48 | MIC [21]: 12 µg/mL (≈ 24.8 µM); MIC [22]: 32 µg/mL (≈ 66 µM); MIC [23]: 2 µg/mL (≈ 4.13 µM); MIC [24]: 128 µg/mL; MIC [25]: 8 µg/mL (≈ 16.5 µM); MIC [26]: 64 µg/mL; MIC [27]: 32 µg/mL; MIC [28]: 32 µg/mL (≈ 66 µM); MIC [29]: 256 µg/mL (≈ 528 µM); MIC [30]: 24 µg/mL (≈ 49.5 µM); MIC [31]: 6 µg/mL (≈ 12.4 µM); MIC [32]: 12 µg/mL (≈ 24.8 µM)
